Measured values as given in article PMC6463388 (Biochemical Journal, 2019).

T1: AtGCL (WT γ-glutamylcysteine ligase) (Arabidopsis thaliana, UniProt P46309)
T1 sequence (P46309 74-522): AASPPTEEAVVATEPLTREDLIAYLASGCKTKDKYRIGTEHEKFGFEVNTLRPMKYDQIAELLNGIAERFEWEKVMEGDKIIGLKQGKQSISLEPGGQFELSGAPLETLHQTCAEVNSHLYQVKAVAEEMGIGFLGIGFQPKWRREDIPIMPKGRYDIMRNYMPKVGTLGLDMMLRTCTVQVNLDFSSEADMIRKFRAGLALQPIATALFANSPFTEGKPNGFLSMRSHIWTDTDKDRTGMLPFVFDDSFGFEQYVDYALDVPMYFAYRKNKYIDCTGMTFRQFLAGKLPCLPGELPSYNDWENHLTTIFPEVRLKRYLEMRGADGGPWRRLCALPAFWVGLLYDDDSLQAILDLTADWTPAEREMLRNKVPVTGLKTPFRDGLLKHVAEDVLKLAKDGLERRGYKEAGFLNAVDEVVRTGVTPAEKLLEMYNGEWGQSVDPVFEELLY

B1: AtGCL (WT γ-glutamylcysteine ligase) (Arabidopsis thaliana) (protein)
chain: T1 sequence (P46309 74-522)

Key:
[1] = target: T1, AtGCL (WT γ-glutamylcysteine ligase); experiment: inhibition of GCL activity; format: biochemical; conditions: read-out: GSH
Outline: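 Recombinant His-tagged AtGCL from E. coli Rosetta-gami DE3, purified by Ni²⁺ affinity, cleaved with TEV protease, then passed through a second Ni²⁺ step. Pyruvate kinase/lactate dehydrogenase-coupled assay at pH 7.0 (100 mM MOPSO, 150 mM NaCl, 20 mM MgCl₂). […] Reaction started with 50 µg enzyme; A340 monitored.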

[2] = substrate: N[C@@H](CCC(=O)O)C(=O)O; experiment: purified protein; format: biochemical, Arabidopsis thaliana; conditions: 20 mM cysteine, 20 mM ATP, 20 mM MgCl2, pH 7.0, oxidized homo-dimer
[3] = substrate: N[C@@H](CS)C(=O)O; experiment: purified protein; format: biochemical, Arabidopsis thaliana; conditions: 20 mM ATP, 80 mM glutamate, 20 mM MgCl2, pH 7.0, oxidized homo-dimer

Molecule | activity at 2000 µM [1] | Km [2] | Km [3]
N[C@@H](CCC(=O)N[C@@H](CS)C(=O)NCC(=O)O)C(=O)O [GSH] | 49 ± 4% |  | 
B1 |  | 6.64 ± 1.02 mM | 0.34 ± 0.12 mM
